Measured values gathered from unrelated publications.
Lines come from different studies, so protocols differ.
Target: Serine/threonine-protein kinase tousled-like 1 (TLK1, Homo sapiens, UniProt Q9UKI8)
Residues used in one study (Q9UKI8 1-766): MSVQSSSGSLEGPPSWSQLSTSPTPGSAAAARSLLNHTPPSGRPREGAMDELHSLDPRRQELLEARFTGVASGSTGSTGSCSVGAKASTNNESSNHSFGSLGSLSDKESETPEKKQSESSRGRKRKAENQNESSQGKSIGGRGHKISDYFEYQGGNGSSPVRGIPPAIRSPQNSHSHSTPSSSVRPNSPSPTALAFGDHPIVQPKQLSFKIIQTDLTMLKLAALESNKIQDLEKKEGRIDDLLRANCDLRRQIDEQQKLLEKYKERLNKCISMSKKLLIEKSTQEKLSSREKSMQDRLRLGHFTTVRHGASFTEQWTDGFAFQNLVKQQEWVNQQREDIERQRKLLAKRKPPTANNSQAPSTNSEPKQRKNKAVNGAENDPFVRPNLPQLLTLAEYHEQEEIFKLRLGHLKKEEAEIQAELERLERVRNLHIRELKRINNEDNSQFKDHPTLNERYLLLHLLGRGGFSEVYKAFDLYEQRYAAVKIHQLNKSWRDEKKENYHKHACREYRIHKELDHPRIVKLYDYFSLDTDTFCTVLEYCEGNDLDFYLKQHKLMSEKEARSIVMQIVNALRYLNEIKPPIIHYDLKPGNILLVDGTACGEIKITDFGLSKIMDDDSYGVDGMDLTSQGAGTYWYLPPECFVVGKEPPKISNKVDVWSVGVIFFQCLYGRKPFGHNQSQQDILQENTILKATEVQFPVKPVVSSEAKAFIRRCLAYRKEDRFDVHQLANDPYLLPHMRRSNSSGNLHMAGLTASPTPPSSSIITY

Structure (SMILES) | test | setting | remaining binding [%]
O=S(=O)(NC1CCC(c2cc(F)ccc2F)(S(=O)(=O)c2ccc(Cl)cc2)CC1)C(F)(F)F (centres unmarked) | cell-free assay, competition with immobilised ligand | 1 µM | 100
COc1ccnn2ncc(-c3ccnc(N(C)C)n3)c12 | binding | 1 µM | 100
O=C(NCC1CCOCC1)c1n[nH]cc1NC(=O)c1c(F)cccc1F | binding, competition with immobilised ligand | 1 µM | 87
N[C@@H]1CCN(c2nccc(-c3cnn4ncccc34)n2)C1 | binding | 1 µM | 39
O=C(c1ccc(Nc2ncc(Cl)c(-c3cc4ccccc4s3)n2)cc1)N1CCC(N2CCCC2)CC1 | binding, competition with immobilised ligand | 1 µM | 32
COc1cnc(Nc2cccc(S(N)(=O)=O)c2)nc1N1CCN(c2ccccc2)CC1 | binding, competition with immobilised ligand | 1 µM | 80
O=C(c1ccc(Nc2nccc(-c3cc4ccccc4s3)n2)cc1)N1CCC(N2CCCC2)CC1 | binding, competition with immobilised ligand | 1 µM | 12
c1cncc(-c2cccc(Nc3nccc(NC4CCCCC4)n3)c2)c1 | binding, competition with immobilised ligand | 10 µM | 100
CN(CCCC(F)(F)F)c1nccc(-c2cnn3ncccc23)n1 | binding | 1 µM | 100
CCS(=O)(=O)c1cc2cc(C[C@](O)(CC(C)(C)c3ccc(F)cc3C(N)=O)C(F)(F)F)[nH]c2cn1 | cell-free assay, competition with immobilised ligand | 1 µM | 75
COc1cnc(Nc2cccc(S(N)(=O)=O)c2)nc1N1CCN(c2ccccc2)C(=O)C1 | binding, competition with immobilised ligand | 1 µM | 97
O=C(NCCCN1CCOCC1)c1ccc(Nc2nccc(-c3cc4ccccc4s3)n2)cc1 | binding, competition with immobilised ligand | 1 µM | 63
O=C(NC[C@@H]1[C@H]2CN(C(=O)OCc3cc(C(F)(F)F)cc(C(F)(F)F)c3)C[C@@H]12)c1ccc2[nH]nnc2c1 | cell-free assay, competition with immobilised ligand | 1 µM | 68
CC1CCCN1c1nccc(-c2cnn3ncccc23)n1 (centres unmarked) | binding | 1 µM | 97
CC(=O)Nc1c(C(C)=O)c(=O)n(C)c2nc(-c3ccc(Cl)cc3Cl)c(-c3ccc(Cl)cc3)cc12 | cell-free assay, competition with immobilised ligand | 1 µM | 100
C=CC(=O)N1CCC(C(=O)NCC(=O)N2CCN(c3nc(-c4cnc(N)nc4C(F)F)nc(N4CCOCC4)n3)CC2)CC1 | binding, competition with immobilised ligand | 1 µM | 99
CCc1ccccc1C(=O)Nc1n[nH]c2c(C)c(F)c(C3C(C#N)=C(C)N(C)C(C)=C3C#N)cc12 | cell-free assay, competition with immobilised ligand | 1 µM | 100
C[C@@H](c1ccc(-n2cnc3c(N)ncnc32)cc1)N1CCc2nn(C)c(Cc3ccccc3)c2C1=O | binding, competition with immobilised ligand | 0.1 µM | 81
Cc1nccc(COC(=O)N2C[C@@H]3[C@@H](CNC(=O)c4ccc5[nH]nnc5c4)[C@@H]3C2)n1 | cell-free assay, competition with immobilised ligand | 1 µM | 87
Cc1cnn2ncc(-c3ccnc(N(C)C)n3)c2c1 | binding | 1 µM | 75
